The values that follow come from PMC3272422 (Molecular cancer therapeutics, 2011).

SMILES strings stand for the structures. Like-named read-outs stand apart in the source and are kept apart here.

The test system of one data set is MDA-MB-468 cells. In words: Toxicity in MDA-MB-468 cells, MTT assay. The format is cell-based. (Tetrazolium dyes change colour on reduction, which living cells bring about.)
In the next data set the test system is BT474 cells. As to the kind of experiment: CB1954 toxicity in BT474 cells. The format is cell-based. To be noted: Homo sapiens.
A further data set deals with K562 cells. As to the kind of experiment: 96 hour toxicity, XTT assay. The format is cell-based. To be noted: read-out: 96 hour Toxicity in Cells IC50, K562.
The test system of data set [1] is NFκB transcriptional activity in MDA-MB-468 cells. In words: NFκB dual luciferase reporter assay. The format is cell-based. The method, boiled down: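 MDA-MB-468 cells (7×10^5 per 6 cm plate, 24 h attachment) were transfected with 1 µg/plate Cignal NFκB reporter (6× NFκB element-driven firefly, CMV-Renilla) using Oligofectamine in opti-MEM for 5 h at 37 °C. They were then re-fed with RPMI/10% FCS and reseeded into 96-well plates. Cells were pretreated for 1 h with 100 µM NRH and/or 20 ng/mL TNFα, then given test compound (DMSO ≤0.5% final) for 18 h. Passive lysis, dual-luciferase read-out.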

In data set [2] the test system is NFκB in Renal Carcinoma cells. To be noted: cited from earlier work.
A further data set addresses T1, Recombinant human NQO2 (Homo sapiens, UniProt P16083).
T1 sequence (P16083 1-231): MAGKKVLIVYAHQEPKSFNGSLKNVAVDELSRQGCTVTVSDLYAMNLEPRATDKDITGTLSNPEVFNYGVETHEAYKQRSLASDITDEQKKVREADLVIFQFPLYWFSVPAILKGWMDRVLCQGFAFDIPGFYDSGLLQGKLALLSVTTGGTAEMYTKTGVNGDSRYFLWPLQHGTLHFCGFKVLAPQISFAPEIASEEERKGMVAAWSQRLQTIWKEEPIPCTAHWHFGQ
In words: Inhibition of recombinant NQO2 enzymatic activity. The class given is biochemical. To be noted: for IC50: 200 μM NRH, DCPIP; for ΔGexp, experimentally determined binding affinity: derived from IC50 by the Cheng-Prusoff equation.

For a further data set, the system named is Recombinant human NQO1. To be noted: previously reported; cited from earlier work.
[3] abbreviates: Homo sapiens, MDA-MB-468, read-out: 3hr toxicity (IC50) Inhibitor alone.
Where [4] appears, read: IC50 + BSA, presence of 2 μM BSA.
Setting [5] is: read-out: 96 hour Toxicity in Cells IC50, MDA-MB-468, 96 hour exposure.
Where [6] appears, read: read-out: IC50 + BSA, presence of 2 μM BSA.
The mark [7] stands for this setting: read-out: IC50 – BSA, absence of BSA.

The term IC50 denotes the concentration at which inhibition is half-maximal.

Consider `NC(=O)c1cc(N2CC2)c([N+](=O)[O-])cc1[N+](=O)[O-]` [CB1954, 5-(-aziridin-1-yl)-2,4-dinitrobenzamide, reference compound], for which the “proliferation of MDA-MB-468 cells” value with MDA-MB-468 cells (100μM CB1954 plus 100μM NRH, 3 hours) is given as “about 25%”. Further, the IC50 in the data set with MDA-MB-468 cells (Homo sapiens, MDA-MB-468, 3 h, read-out: IC50 of CB1954 alone) was more than 1000 µM; in the data set with BT474 cells (BT-474, read-out: IC50 of CB1954, absence of NRH) it was more than 1000 µM; in the data set on BT474 cells (BT-474, read-out: IC50 of CB1954, presence of 100μM NRH) it was 1000 µM.

As for `Cc1ccc(NC(=O)c2ccc(CN3CCN(C)CC3)cc2)cc1Nc1nccc(-c2cccnc2)n1` [Imatinib, reference compound], the IC50 in the data set on K562 cells (Homo sapiens, K562, 96 h) turned out to be 0.68 ± 0.51 µM.

For `NC(=O)C1=CN([C@@H]2O[C@H](CO)[C@@H](O)[C@H]2O)C=CC1` [NRH, N-ribosyl nicotinamide, reference compound], the “NFκB activity (luciferase)” value in data set [1] (100μM NRH, without TNFα) is listed as “stimulates NFκB activity”. Further, in the data set with MDA-MB-468 cells (1μM to 1mM NRH), the “toxicity of NRH itself” value is given as “no toxicity”.

For the molecule `Nc1c2ccccc2nc2ccccc12` [NSC13000, 9-aminoacridine], the “NFκB transcriptional (luciferase) activity” value in data set [1] (0.1μM NSC13000, cells with or without 100μM NRH) is “reduces the luciferase activity”. The “basal and induced activity of NFκB” value in data set [2] is “effectively suppressed”. In addition, the IC50 in the data set with MDA-MB-468 cells (setting [3]) was 23 ± 5.1 µM; in the data set on K562 cells (Homo sapiens, K562, 96 h) it was 1 ± 1.4 µM.

As for `CCN(CC)CCCC(C)Nc1c2ccc(Cl)cc2nc2ccc(OC)cc12` (stereo not drawn) [NSC14229, Quinacrine], the “basal and induced activity of NFκB” value in data set [2] is recorded as “effectively suppressed”. The IC50 was 4 ± 3.6 µM in the data set with K562 cells (Homo sapiens, K562, 96 h); 8.5 ± 1.6 µM on Recombinant human NQO2 (setting [4]); 0.2 ± 0.05 µM on Recombinant human NQO2 (IC50 – BSA, absence of BSA). The “ΔGexp, experimentally determined binding affinity” value (“ΔGexp, experimentally” below) at Recombinant human NQO2 was -9.197 kcal/mol.

For the molecule `Cc1c2ccncc2c(C)c2c1[nH]c1ccccc12` [NSC71795], the half-maximal inhibitory concentration (IC50) with MDA-MB-468 cells (setting [5]) worked out at 0.27 ± 0.2 µM; in the data set with K562 cells (96 hour exposure) it was 0.73 ± 0.6 µM; at Recombinant human NQO2 (setting [6]), 0.24 ± 0.09 µM; at Recombinant human NQO2 (setting [7]), 0.05 ± 0.01 µM. Besides, the “ΔGexp, experimentally” value on Recombinant human NQO2 was -10.07 kcal/mol.

As to `Cc1c2cnccc2c(C)c2c1c1ccccc1n2CCNCc1ccccc1` [NSC164016], the IC50 is 0.43 ± 0.24 µM in the data set on MDA-MB-468 cells (setting [5]), 0.7 ± 0.29 µM with K562 cells (96 hour exposure), 3 ± 1.21 µM on Recombinant human NQO2 (setting [6]) and 0.02 ± 0.01 µM on Recombinant human NQO2 (setting [7]). The “ΔGexp, experimentally” value at Recombinant human NQO2 was -10.74 kcal/mol.

Take `N=C(N)c1ccc(-c2ccc(-c3ccc(C(=N)N)cc3)o2)cc1` [NSC305831]: the IC50 in the data set on MDA-MB-468 cells (setting [3]) was 114 ± 52 µM; with K562 cells (Homo sapiens, K562, 96 h), 27 ± 35 µM; on Recombinant human NQO2 (setting [4]), 2.8 ± 0.61 µM. Moreover, on Recombinant human NQO2, the “ΔGexp, experimentally” value is -8.513 kcal/mol.

In the case of `Cc1c(-c2ccc(C(=N)N)cc2)oc(-c2ccc(C(=N)N)cc2)c1C` [NSC305836], the IC50 in the data set with MDA-MB-468 cells (setting [5]) is 3.9 ± 2.5 µM; in the data set on K562 cells (96 hour exposure) it was 5.5 ± 3.6 µM; on Recombinant human NQO2 (setting [6]), 0.2 ± 0.09 µM; on Recombinant human NQO2 (setting [7]) it was 0.05 ± 0.01 µM. In addition, at Recombinant human NQO2, the “ΔGexp, experimentally” value is -10.07 kcal/mol.

With `Nc1cc2c(cc1[N+](=O)[O-])[nH]c1c(-c3ccccc3)nccc12` [NSC620318], the IC50 in the data set on MDA-MB-468 cells (setting [5]) was 22 ± 9.1 µM; in the data set with K562 cells (96 hour exposure), 35 ± 33 µM; on Recombinant human NQO2 (setting [6]), 4.1 ± 1.05 µM; on Recombinant human NQO2 (setting [7]) it was 0.2 ± 0.01 µM. Also, the “ΔGexp, experimentally” value on Recombinant human NQO2 was -9.197 kcal/mol.

In the case of `O=C1c2c(c3c4ccccc4[nH]c3c3[nH]c4ccccc4c23)C(=O)N1Cc1ccccc1` [NSC628440], the “inhibition of NQO1” value in the data set with Recombinant human NQO1 is “relatively weak inhibitor”. Further, the IC50 in the data set with MDA-MB-468 cells (setting [5]) is 4 ± 0.021 µM; in the data set on K562 cells (96 hour exposure), 0.75 ± 0.76 µM; at Recombinant human NQO2 (setting [6]), 9.8 ± 0.92 µM; on Recombinant human NQO2 (setting [7]) it was 0.66 ± 0.08 µM. Besides, the “ΔGexp, experimentally” value at Recombinant human NQO2 was -8.485 kcal/mol.

`Oc1ccc(/C=C/c2cc(O)cc(O)c2)cc1` [Resveratrol, reference compound]: the IC50 in the data set on MDA-MB-468 cells (setting [3]) was more than 100 µM; in the data set on K562 cells (Homo sapiens, K562, 96 h), 72 ± 5.1 µM.
